Experiments:
[1] = tested on: Enterovirus C; assay: Antiviral activity against poliovirus infected HeLa S3 cells assessed as plaque formation at 2 mM; type: functional
Procedure, shortened: (§1)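 HeLa S3 cells (DMEM/F-12, 2% dialyzed FBS) were pretreated with nucleoside for 1 h at 37 °C in 1% DMSO final. Cells were infected with poliovirus (1 × 10⁶ PFU in PBS) for 15 min at 23 °C, then kept 6 h at 37 °C with nucleoside. Cell-associated virus was released by three freeze–thaw cycles and titred by plaque assay on HeLa S3 (1% low-melting agarose overlay, 2 days, crystal violet). Titre is given as % of untreated control.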

[2] = tested on: Enterovirus C; assay: Antiviral activity against poliovirus infected HeLa S3 cells assessed as plaque formation at 0.5 mM relative to control; type: functional; procedure, shortened: as §1
[3] = tested on: Enterovirus C; assay: Ratio of kcat/Km of Poliovirus RNA dependent RNA polymerase incorporation into sym/sub-U primer; set-up: unit not given here
[4] = tested on: Enterovirus C; assay: Incorporation of Poliovirus RNA dependent RNA polymerase into sym/sub-C primer
Procedure, shortened: (§2)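 NTP was 10–250 µM; reactions ran 2 min at 30 °C and were quenched with EDTA. Products were resolved by 20% denaturing PAGE. Initial rates came from the elongated fraction, and kcat and KM from Lineweaver–Burk plots (mean ± SD, n = 3).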

[5] = tested on: Enterovirus C; assay: Incorporation of Poliovirus RNA dependent RNA polymerase into sym/sub-U primer; procedure, shortened: as §2
[6] = tested on: Enterovirus C; assay: Ratio of kcat/Km of Poliovirus RNA dependent RNA polymerase incorporation into sym/sub-C primer relative to control; set-up: unit not given here

Row | Compound | Activity [1] [%] | Activity [2] [%] | kcat/Km [3] | Km [4] [µM] | kcat [4] | Km [5] [µM] | kcat [5] | kcat/Km [6]
1 | CC#Cc1cn([C@@H]2O[C@H](CO)[C@@H](O)[C@H]2O)nc1C(N)=O | 57 | 94 |  |  |  |  |  | 
2 | CC#Cc1cn([C@@H]2O[C@H](COP(=O)(O)OP(=O)(O)OP(=O)(O)O)[C@@H](O)[C@H]2O)nc1C(N)=O |  |  | 9.1 | 51 | 1.3 10^-4/s | 35 | 3.1 10^-4/s | 2.6
3 | NC(=O)c1nn([C@@H]2O[C@H](CO)[C@@H](O)[C@H]2O)cc1C#Cc1ccccc1 |  | 122 |  |  |  |  |  | 
4 | Nc1ncnc2c1ncn2[C@@H]1O[C@H](COP(=O)(O)OP(=O)(O)OP(=O)(O)O)[C@@H](O)[C@H]1O |  |  |  | 110 | 0.82 10^-4/s |  |  | 
5 | NC(=O)c1ncn([C@@H]2O[C@H](COP(=O)(O)OP(=O)(O)OP(=O)(O)O)[C@@H](O)[C@H]2O)n1 |  |  |  | 69 | 5.8 10^-4/s | 34 | 3.7 10^-4/s | 
6 | NC(=O)c1nn([C@@H]2O[C@H](COP(=O)(O)OP(=O)(O)OP(=O)(O)O)[C@@H](O)[C@H]2O)cc1I |  |  | 20 | 40 | 1.8 10^-4/s | 24 | 4.7 10^-4/s | 4.4
7 | NC(=O)c1ncn([C@@H]2O[C@H](CO)[C@@H](O)[C@H]2O)n1 [RIBAVIRIN] | 4 | 40 |  |  |  |  |  | 
8 | NC(=O)c1nn([C@@H]2O[C@H](CO)[C@@H](O)[C@H]2O)cc1I | 68 | 76 |  |  |  |  |  | 
9 | Nc1nc2c(ncn2[C@@H]2O[C@H](COP(=O)(O)OP(=O)(O)OP(=O)(O)O)[C@@H](O)[C@H]2O)c(=O)[nH]1 |  |  |  |  |  | 56 | 5 10^-4/s | 

From ChEMBL document CHEMBL1140696, “Effects of introduction of hydrophobic group on ribavirin base on mutation induction and anti-RNA viral activity” (2008)
